Assays:
Rattus norvegicus [1] = species on record: Rattus norvegicus; experiment: Radioactivity distribution in kidney of normal fischer rat after injection of [18F]fluoro-2-methylpropanoic acid after 60 min.; assay type: ADME, organism-based; conditions: in vivo, 1 h
Procedure, shortened: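 Male Fischer 344 rats (200–250 g), fed ad libitum, anesthetized with intramuscular ketamine:xylazine (1:1, 0.1 mL/100 g). About 85 μCi tracer in 0.3 mL sterile water was given by tail-vein catheter. Groups of four were killed at 5, 30, 60 or 120 min. Tissues were weighed and gamma-counted against dose standards, decay-corrected, and expressed as %ID/g (mean ± standard error).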

Rattus norvegicus [2] = species on record: Rattus norvegicus; experiment: Radioactivity distribution in muscle of tumor-bearing fischer rat after injection of [18F]fluoro-2-methylpropanoic acid after 60 min; assay type: ADME, organism-based, Muscle tissue; conditions: in vivo, 1 h
Procedure, shortened: (§1)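 Male Fischer 344 rats carried intracranial 9L gliosarcoma, stereotactically implanted (4×10^4 cells) and used 17–19 days later. Awake, restrained animals received about 35 μCi tracer in 0.3 mL sterile water via the tail vein and were killed at 5, 60 or 120 min (n = 4–5). Tissues were weighed, gamma-counted, decay-corrected and reported as %ID/g ± standard error.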

Rattus norvegicus [3] = species on record: Rattus norvegicus; experiment: Radioactivity distribution in spleen of normal fischer rat after injection of [18F]fluoro-2-methylpropanoic acid after 60 min.; assay type: ADME, organism-based; conditions: in vivo, 1 h
Procedure, shortened: (§2)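 Male Fischer 344 rats (200–250 g), fed ad libitum, under intramuscular ketamine:xylazine anesthesia, got ~85 μCi radiotracer in 0.3 mL sterile water by tail-vein catheter. Groups of four were killed at 5, 30, 60 or 120 min. Dissected tissues were weighed and gamma-counted with dose standards. Counts were decay-corrected and given as %ID/g, mean ± standard error. Tissues were compared by one-way ANOVA.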

Rattus norvegicus [4] = species on record: Rattus norvegicus; experiment: Radioactivity distribution in spleen of tumor-bearing fischer rat after injection of [18F]fluoro-2-methylpropanoic acid after 5 min; assay type: ADME, organism-based; conditions: in vivo
Procedure, shortened: (§3)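 Male Fischer rats had 4×10^4 9L gliosarcoma cells implanted stereotactically into the brain, 3 mm right of midline, 1 mm anterior to bregma, 5 mm deep. They were used 17–19 days later. Awake, restrained rats got ~35 μCi in 0.3 mL sterile water by tail vein and were killed at 5, 60 or 120 min. Tissues, tumor and contralateral brain were gamma-counted, decay-corrected, as %ID/g, mean ± SE, n = 4–5.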

Rattus norvegicus [5] = species on record: Rattus norvegicus; experiment: Radioactivity distribution in testis of tumor-bearing fischer rat after injection of [18F]fluoro-2-methylpropanoic acid after 120 min; assay type: ADME, organism-based; conditions: in vivo, 2 h; procedure, shortened: as §3
Rattus norvegicus [6] = species on record: Rattus norvegicus; experiment: Radioactivity distribution in lung of tumor-bearing fischer rat after injection of [18F]-fluoro-2-methylpropanoic acid after 5 min; assay type: ADME, organism-based; conditions: in vivo; procedure, shortened: as §1
Rattus norvegicus [7] = species on record: Rattus norvegicus; experiment: Radioactivity distribution in bone of tumor-bearing fischer rat after injection of [18F]fluoro-2-methylpropanoic acid after 5 min; assay type: ADME, organism-based, Bone element; conditions: in vivo
Procedure, shortened: (§4)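 Male Fischer 344 rats carried intracranial 9L gliosarcoma, implanted stereotactically (4×10^4 cells) and used 17–19 days later. Awake restrained rats got ~35 μCi of tracer in 0.3 mL sterile water by tail-vein injection and were killed at 5, 60 or 120 min. Tissues were weighed and gamma-counted, and counts were decay-corrected to %ID/g. Results are mean ± standard error; n = 4 at 5 and 120 min, n = 5 at 60 min.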

Rattus norvegicus [8] = species on record: Rattus norvegicus; experiment: Radioactivity distribution in spleen of normal fischer rat after injection of [18F]fluoro-2-methylpropanoic acid after 30 min.; assay type: ADME, organism-based; conditions: in vivo, 0.5 h; procedure, shortened: as §2
Rattus norvegicus [9] = species on record: Rattus norvegicus; experiment: Radioactivity distribution in brain of tumor-bearing fischer rat after injection of [18F]fluoro-2-methylpropanoic acid after 120 min; assay type: ADME, organism-based; conditions: in vivo, 2 h; procedure, shortened: as §4
Rattus norvegicus [10] = species on record: Rattus norvegicus; experiment: Radioactivity distribution in brain of tumor-bearing fischer rat after injection of [18F]fluoro-2-methylpropanoic acid after 60 min; assay type: ADME, organism-based; conditions: in vivo, 1 h; procedure, shortened: as §4
Rattus norvegicus [11] = species on record: Rattus norvegicus; experiment: Radioactivity distribution in tumor of tumor-bearing fischer rat after injection of [18F]fluoro-2-methylpropanoic acid after 120 min; assay type: ADME, organism-based; conditions: in vivo, 2 h; procedure, shortened: as §3
Rattus norvegicus [12] = species on record: Rattus norvegicus; experiment: Radioactivity distribution in heart of normal fischer rat after injection of [18F]fluoro-2-methylpropanoic acid after 30 min.; assay type: ADME, organism-based; conditions: in vivo, 0.5 h
Procedure, shortened: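 Normal male Fischer 344 rats (200–250 g), anesthetized with i.m. ketamine:xylazine (1:1), got ~85 μCi of tracer in 0.3 mL sterile water i.v. via tail-vein catheter. Groups of four were killed at 5, 30, 60 or 120 min. Tissues were weighed and gamma-counted against dose standards, and counts were decay-corrected to %ID/g. Results are mean ± standard error (n = 4), compared by one-way ANOVA.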

What does the source list for CC(N)(C[18F])C(=O)O.Cl (configuration not stated)?
ID/g (Rattus norvegicus [1]): 4.74%; ID/g (Rattus norvegicus [2]): 0.31%; ID/g (Rattus norvegicus [3]): 0.5%; ID/g (Rattus norvegicus [4]): 0.72%; ID/g (Rattus norvegicus [5]): 0.11%; ID/g (Rattus norvegicus [6]): 0.84%; ID/g (Rattus norvegicus [7]): 0.38%; ID/g (Rattus norvegicus [8]): 0.54%; ID/g (Rattus norvegicus [9]): 0.05%; ID/g (Rattus norvegicus [10]): 0.054%; ID/g (Rattus norvegicus [11]): 1.87%; ID/g (Rattus norvegicus [12]): 0.29%

Reference: ChEMBL document CHEMBL1135739, “Radiolabeled amino acids for tumor imaging with PET: radiosynthesis and biological evaluation of 2-amino-3-[18F]fluoro-2-methylpropanoic acid and 3-[18F]fluoro-2-methyl-2-(methylamino)propanoic acid” (J Med Chem, 2002)
